The record followed here is ChEMBL document CHEMBL1921724, “In search of a cytostatic agent derived from the alkaloid lycorine: synthesis and growth inhibitory properties of lycorine derivatives” (Bioorg Med Chem, 2011).

As usually defined, the GI50 is the concentration at which growth is held to half of that of the control. High values mean less potent growth inhibition, low ones more potent growth inhibition.

A short description of assay [1]: Growth inhibition of pro-apoptotic stimuli-sensitive human Hs683 cells after 72 hrs by MTT assay. The assay is classed as functional. The note with it: Hs 683, 72 h. The gist of the method:
(§1)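 Cells seeded at 10,000 to 40,000 cells/mL depending on cell type and allowed to attach for 24 h. They were then cultured 72 h with or without compound (untreated control). Living cells were measured by MTT reduction to formazan, read at 570 nm against a 630 nm reference. GI50 was derived from the growth levels.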
Background: Tetrazolium assays rely on reduction of a dye to a coloured formazan, in cell work by metabolically active cells.

A further assay concerns T98G. In words: Growth inhibition of pro-apoptotic stimuli-resistant human T98G cells after 72 hrs by MTT assay. Format: functional. The method in brief:
as §1

A further assay has as its system SK-MEL-28. Description: Growth inhibition of pro-apoptotic stimuli-resistant human SK-MEL-28 cells after 72 hrs by MTT assay. The assay is classed as functional. The note with it: SK-MEL-28, 72 h. The method in brief:
as §1

The next assay concerns B16-F10. In words: Growth inhibition of pro-apoptotic stimuli-sensitive mouse B16F10 cells after 72 hrs by MTT assay. Format: functional. The conditions noted are these: B16-F10, 72 h. The method in brief: as §1
A short description of assay [2]: Growth inhibition of pro-apoptotic stimuli-resistant human U373 cells after 72 hrs by MTT assay. Format: functional, U-373MG ATCC. The note with it: U373 MG. The method in brief: as §1
The subject of another assay is MCF7. In words: Growth inhibition of human MCF7 cells after 72 hrs by MTT assay. The assay is classed as functional. The conditions noted are these: MCF7, 72 h.
In another assay the test system is A549. Description: Growth inhibition of pro-apoptotic stimuli-resistant human A549 cells after 72 hrs by MTT assay. Format: functional. The conditions noted are these: A549, 72 h. The gist of the method: as §1
For another assay, the system named is PC-3. In words: Growth inhibition of human PC3 cells after 72 hrs by MTT assay. The note with it: PC-3, 72 h. The assay is classed as functional.

Some results are limits rather than exact numbers.

For the compound `O=C1c2cc3c(cc2[C@@H]2[C@H](O)[C@@H](O)[C@H](O)[C@@]4(O)CCN1[C@@H]24)OCO3`, the GI50 was greater than 100 µM in assay [1]; greater than 100 µM in the assay on T98G; greater than 100 µM in the assay on SK-MEL-28; greater than 100 µM in the assay on B16-F10; greater than 100 µM in assay [2]; 96 µM in the assay with MCF7. Also, the GI50 in the assay on A549 and in the assay on PC-3 was greater than 100 µM each time.
As for `CC(C)(C)OC(=O)O[C@H]1[C@H]2c3cc4c(cc3CN3CCC(=C[C@@H]1OC(=O)OC(C)(C)C)[C@H]23)OCO4`, the GI50 came out at 9 µM in assay [1]; 4 µM in the assay on T98G; 20 µM with SK-MEL-28; 4 µM in the assay with B16-F10; 4 µM in assay [2]; 5 µM in the assay on MCF7. Also, the GI50 in the assay with A549 came to 3 µM; with PC-3, 22 µM.
Consider `O=C(O[C@H]1[C@H]2c3cc4c(cc3CN3CCC(=C[C@@H]1O)[C@H]23)OCO4)c1ccccc1`, for which the GI50 came out at 4 µM in assay [1]; 32 µM in the assay with T98G; 4 µM in the assay on SK-MEL-28; 8 µM in the assay with B16-F10; 0.6 µM in assay [2]; 5 µM with MCF7. Besides, the GI50 worked out at 32 µM with A549 and 5 µM in the assay on PC-3.
Consider `O=C1c2cc3c(cc2[C@@H]2[C@H](O)[C@@H](O)[C@H](O)C4=CCN1[C@H]42)OCO3`, for which the GI50 (in assay [1]; with T98G; in the assay on SK-MEL-28; in the assay on B16-F10; in assay [2]; in the assay on MCF7) was greater than 100 µM each time. Besides, the GI50 with A549 and in the assay on PC-3 was greater than 100 µM in each case.
As for `CC(=O)Oc1cc2ccn3c(=O)c4cc5c(cc4c(c1)c23)OCO5`, the GI50 came to 14 µM in assay [1]; 18 µM in the assay with T98G; 21 µM with SK-MEL-28; 5 µM with B16-F10; 5 µM in assay [2]; 7 µM with MCF7. Moreover, the GI50 in the assay on A549 stood at 18 µM; in the assay on PC-3 it was 21 µM.
Regarding `CC(=O)O[C@H]1[C@H]2c3cc4c(cc3C(=O)N3CCC(=C[C@@H]1OC(C)=O)[C@H]23)OCO4`, the GI50 in assay [1] was 49 µM; in the assay with T98G, 32 µM; in the assay with SK-MEL-28, 99 µM; in the assay with B16-F10, 75 µM; in assay [2], 39 µM; with MCF7, greater than 100 µM. The GI50 in the assay with A549 was 36 µM; with PC-3, greater than 100 µM.
Regarding `CC(=O)O[C@@H]1[C@@H](OC(C)=O)[C@H](OC(C)=O)[C@@]2(O)CCN3C(=O)c4cc5c(cc4[C@H]1[C@H]32)OCO5`, the GI50 (in assay [1]; with T98G; in the assay on SK-MEL-28; in the assay on B16-F10; in assay [2]; in the assay with MCF7) was greater than 100 µM each time. Also, the GI50 in the assay with A549 and with PC-3 was greater than 100 µM in each case.
For `O=c1c2cc3c(cc2c2cccc4c2n1CC4)OCO3`, the GI50 is 14 µM in assay [1]; 24 µM in the assay on T98G; 33 µM with SK-MEL-28; 8 µM in the assay on B16-F10; 4 µM in assay [2]; 16 µM in the assay with MCF7. For the same compound, the GI50 stood at 24 µM with A549 and 38 µM with PC-3.
On to `O=C1c2cc3c(cc2[C@@H]2[C@H](O)[C@@H](O)C=C4CCN1[C@H]42)OCO3`, for which the GI50 (in assay [1]; with T98G; in the assay on SK-MEL-28; in the assay with B16-F10; in assay [2]; in the assay with MCF7) was greater than 100 µM throughout. For the same compound, the GI50 with A549 and with PC-3 was greater than 100 µM each time.
In the case of `O=C(O[C@H]1C=C2CCN3Cc4cc5c(cc4[C@H]([C@@H]1O)[C@@H]23)OCO5)c1ccccc1`, the GI50 in assay [1] turned out to be 6 µM; in the assay on T98G, 70 µM; in the assay with SK-MEL-28, 60 µM; with B16-F10 it was 21 µM; in assay [2], 1 µM; in the assay on MCF7, 23 µM. Further, the GI50 with A549 amounted to 70 µM; in the assay with PC-3 it was 34 µM.
For `CC(=O)Oc1cc2c3c(c1)c1cc4c(cc1c(=O)n3CC2)OCO4`, the GI50 in assay [1] is 20 µM; in the assay on T98G it was 29 µM; with SK-MEL-28, greater than 100 µM; in the assay on B16-F10, 20 µM; in assay [2], 21 µM; with MCF7, 50 µM. Also, the GI50 came to 23 µM in the assay on A549 and 33 µM in the assay with PC-3.
For the compound `CC(=O)O[C@@H]1[C@@H](OC(C)=O)[C@H](OC(C)=O)C2=CCN3C(=O)c4cc5c(cc4[C@H]1[C@@H]23)OCO5`, the GI50 was greater than 100 µM in assay [1]; greater than 100 µM with T98G; greater than 100 µM in the assay with SK-MEL-28; 83 µM in the assay with B16-F10; greater than 100 µM in assay [2]; greater than 100 µM with MCF7. Besides, the GI50 in the assay on A549 and in the assay on PC-3 was greater than 100 µM in each case.
`CC(=O)O[C@H]1[C@H]2c3cc4c(cc3CN3CCC(=C[C@@H]1O[Si](C(C)C)(C(C)C)C(C)C)[C@H]23)OCO4`: the GI50 in assay [1] was determined as 36 µM; with T98G, 6 µM; in the assay with SK-MEL-28, 34 µM; in the assay with B16-F10, 30 µM; in assay [2], 15 µM; in the assay on MCF7 it was 27 µM. The GI50 in the assay on A549 amounted to 18 µM; with PC-3 it was 26 µM.
On to `CC(C)(C)C(=O)O[C@H]1C=C2CCN3Cc4cc5c(cc4[C@H]([C@@H]1O)[C@@H]23)OCO5`, for which the GI50 is 15 µM in assay [1]; 12 µM in the assay on T98G; 10 µM with SK-MEL-28; 5 µM with B16-F10; 9 µM in assay [2]; 36 µM in the assay on MCF7. For the same compound, the results for the GI50 with A549 and in the assay on PC-3 were 7 µM and 12 µM, respectively.
Regarding `CCCCCCCCCCCCCCCC(=O)O[C@H]1[C@H]2c3cc4c(cc3CN3CCC(=C[C@@H]1O[Si](C(C)C)(C(C)C)C(C)C)[C@H]23)OCO4`, the GI50 in assay [1] was 21 µM; with T98G, 3 µM; in the assay with SK-MEL-28, 38 µM; in the assay with B16-F10, 38 µM; in assay [2] it was 13 µM; with MCF7, 25 µM. In addition, the GI50 with A549 was 9 µM; in the assay on PC-3, 20 µM.
Take `O[C@H]1[C@H]2c3cc4c(cc3CN3CCC(=C[C@@H]1O)[C@H]23)OCO4` [LYCORINE]: the GI50 in assay [1] worked out at 0.9 µM; in the assay with T98G it was 3 µM; in the assay on SK-MEL-28 it was 4 µM; in the assay on B16-F10 it was 2 µM; in assay [2] it was 3 µM; in the assay with MCF7, 4 µM. Besides, the values for the GI50 in the assay with A549 and in the assay with PC-3 were 0.9 µM and 4 µM, respectively.
As for `O=c1c2cc3c(cc2c2cc(O)cc4c2n1CC4)OCO3`, the GI50 in assay [1] was 40 µM; in the assay on T98G, 41 µM; in the assay on SK-MEL-28, greater than 100 µM; in the assay with B16-F10, 38 µM; in assay [2], 49 µM; in the assay with MCF7, 9 µM. Besides, the values for the GI50 with A549 and with PC-3 were 44 µM and 48 µM, respectively.
With `O=C1C=C2CCN3Cc4cc5c(cc4[C@H]([C@@H]1O)[C@@H]23)OCO5`, the GI50 in assay [1] is 3 µM; in the assay with T98G, 38 µM; in the assay on SK-MEL-28 it was greater than 100 µM; in the assay with B16-F10, 16 µM; in assay [2], 45 µM; in the assay on MCF7, 35 µM. The GI50 in the assay on A549 was found to be 4 µM; in the assay on PC-3, 92 µM.
On to `O=C(O[C@H]1[C@H]2c3cc4c(cc3CN3CCC(=C[C@@H]1OC(=O)c1ccccc1)[C@H]23)OCO4)c1ccccc1`, for which the GI50 came out at 10 µM in assay [1]; 54 µM in the assay with T98G; 29 µM in the assay with SK-MEL-28; 24 µM in the assay with B16-F10; 1 µM in assay [2]; 20 µM in the assay with MCF7. Moreover, the GI50 with A549 was 54 µM; in the assay with PC-3 it was 11 µM.
Regarding `CC(=O)O[C@H]1[C@H]2c3cc4c(cc3CN3CCC(=C[C@@H]1O)[C@H]23)OCO4`, the GI50 in assay [1] was 11 µM; in the assay on T98G it was 2 µM; with SK-MEL-28, 3 µM; with B16-F10 it was 43 µM; in assay [2], 4 µM; with MCF7, 4 µM. The GI50 in the assay with A549 and in the assay with PC-3 was 3 µM in each case.
With `CCC(=O)O[C@H]1[C@H]2c3cc4c(cc3CN3CCC(=C[C@@H]1OC(=O)CC)[C@H]23)OCO4`, the GI50 in assay [1] worked out at 8 µM; in the assay with T98G, 0.6 µM; with SK-MEL-28, 43 µM; in the assay with B16-F10 it was 29 µM; in assay [2] it was 3 µM; in the assay on MCF7 it was 22 µM. Besides, the GI50 in the assay on A549 came to 4 µM; with PC-3 it was 41 µM.
For the compound `CCOC(=O)C[C@@]12C=C[C@@H](OC(C)=O)[C@H]3c4cc5c(cc4CN(CC1)[C@@H]32)OCO5`, the GI50 in assay [1] was greater than 100 µM; in the assay with T98G, greater than 100 µM; in the assay on SK-MEL-28, greater than 100 µM; in the assay with B16-F10 it was 79 µM; in assay [2], greater than 100 µM; in the assay with MCF7 it was greater than 100 µM. Also, the GI50 with A549 and in the assay on PC-3 was greater than 100 µM each time.
For `O[C@H]1C=C2CCN3Cc4cc5c(cc4[C@H]([C@@H]1OCc1ccccc1)[C@@H]23)OCO5`, the GI50 in assay [1] was 80 µM; in the assay with T98G, 34 µM; in the assay with SK-MEL-28 it was greater than 100 µM; in the assay with B16-F10, 57 µM; in assay [2] it was 50 µM; in the assay on MCF7 it was 74 µM. Moreover, the GI50 in the assay with A549 turned out to be 67 µM; with PC-3, 97 µM.
